Data: ChEMBL document CHEMBL5724801, “EUbOPEN Chemogenomics Library - Multiplex” (2024)
Values joined by “and” are separate entries in the source; they are usually repeats but may differ in a detail not shown here. Equal values may be shown once.

Tested on: Fibroblast
Assay: Multiplex assay against human fibroblast
Assay type: toxicity, cell-based
How it was run: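 Live cells carried four stains from seeding: Hoechst33342, BioTracker Green Microtubule Cytoskeleton Dye, MitoTracker Red and Annexin V Alexa Fluor 680. They were imaged on a CQ1 microscope at 37°C and 5% CO2 after compound addition. Using CellPathfinder machine-learning gating, cells were split into Hoechst high-intensity objects or normal cells, normal cells into healthy, pyknosed or fragmented nuclei, and pyknosed cells into mitotic or apoptotic; tubulin, mitochondrial-mass and membrane-permeability phenotypes are per cents of healthy-nucleus cells.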

[1] = 12 h, 1 µM, compound concentration 1 uM
[2] = 12 h, 10 µM, compound concentration 10 uM
[3] = 24 h, 1 µM, compound concentration 1 uM
[4] = 24 h, 10 µM, compound concentration 10 uM
[5] = 48 h, 1 µM, compound concentration 1 uM
[6] = 48 h, 10 µM, compound concentration 10 uM

O=C(NCC(=O)N1CC[C@H](N[C@H]2CC[C@@](O)(c3ccc(-c4ncccn4)cn3)CC2)C1)c1cccc(C(F)(F)F)c1 [PF-4136309]
Population Apoptotic (%) [1]: 53% and 22% | Population Fragmented Nuclei (%) [1]: 13% and 25% | Population Healthy Nuclei (%) [1]: 63% and 52% | Population Hoechst High Intensity Objects (%) [1]: 2% and 5% | Population Mitochondria Different-Phenotype (%) [1]: 4% and 7% | Population Mitotic Cells (%) [1]: 46% and 77% | Population Normal (%) [1]: 97% and 94% | Population Pyknosed Nuclei (%) [1]: 23% and 21% | Population Tubulin-Different-Phenotype (%) [1]: 28% and 60% | Total Cell Count [1]: 142 and 152 | Population Apoptotic (%) [2]: 60% and 25% | Population Fragmented Nuclei (%) [2]: 18% and 24% | Population Healthy Nuclei (%) [2]: 69% and 52% | Population Hoechst High Intensity Objects (%) [2]: 2% and 5% | Population Membrane Permeable-Phenotype (%) [2]: 0% and 4% | Population Mitochondria Different-Phenotype (%) [2]: 11% and 6% | Population Mitotic Cells (%) [2]: 40% and 75% | Population Normal (%) [2]: 97% and 94% | Population Pyknosed Nuclei (%) [2]: 12% and 23% | Population Tubulin-Different-Phenotype (%) [2]: 46% and 44% | Total Cell Count [2]: 210 and 128 | Population Apoptotic (%) [3]: 61% and 45% | Population Fragmented Nuclei (%) [3]: 14% and 33% | Population Healthy Nuclei (%) [3]: 60% and 52% | Population Hoechst High Intensity Objects (%) [3]: 2% and 4% | Population Mitochondria Different-Phenotype (%) [3]: 4% and 1% | Population Mitotic Cells (%) [3]: 38% and 55% | Population Normal (%) [3]: 97% and 95% | Population Pyknosed Nuclei (%) [3]: 25% and 14% | Population Tubulin-Different-Phenotype (%) [3]: 32% and 52% | Total Cell Count [3]: 139 and 148 | Population Apoptotic (%) [4]: 36% and 30% | Population Fragmented Nuclei (%) [4]: 15% and 29% | Population Healthy Nuclei (%) [4]: 72% and 48% | Population Hoechst High Intensity Objects (%) [4]: 3% and 2% | Population Membrane Permeable-Phenotype (%) [4]: 0% and 6% | Population Mitochondria Different-Phenotype (%) [4]: 10% and 4% | Population Mitotic Cells (%) [4]: 63% and 70% | Population Normal (%) [4]: 96% and 97% | Population Pyknosed Nuclei (%) [4]: 11% and 22% | Population Tubulin-Different-Phenotype (%) [4]: 34% and 52% | Total Cell Count [4]: 203 and 139 | Population Apoptotic (%) [5]: 58% and 50% | Population Fragmented Nuclei (%) [5]: 26% and 36% | Population Healthy Nuclei (%) [5]: 49% | Population Hoechst High Intensity Objects (%) [5]: 2% and 4% | Population Membrane Permeable-Phenotype (%) [5]: 2% and 7% | Population Mitochondria Different-Phenotype (%) [5]: 2% and 4% | Population Mitotic Cells (%) [5]: 41% and 50% | Population Normal (%) [5]: 97% and 95% | Population Pyknosed Nuclei (%) [5]: 24% and 13% | Population Tubulin-Different-Phenotype (%) [5]: 27% and 46% | Total Cell Count [5]: 149 and 137 | Population Apoptotic (%) [6]: 47% and 63% | Population Fragmented Nuclei (%) [6]: 18% and 31% | Population Healthy Nuclei (%) [6]: 72% and 52% | Population Hoechst High Intensity Objects (%) [6]: 6% | Population Membrane Permeable-Phenotype (%) [6]: 0% and 6% | Population Mitochondria Different-Phenotype (%) [6]: 15% and 6% | Population Mitotic Cells (%) [6]: 52% and 36% | Population Normal (%) [6]: 93% | Population Pyknosed Nuclei (%) [6]: 9% and 15% | Population Tubulin-Different-Phenotype (%) [6]: 47% and 54% | Total Cell Count [6]: 195 and 129

COC(c1ccccc1)(c1ccccc1)[C@H](Oc1nc(C)cc(C)n1)C(=O)O [AMBRISENTAN]
Population Apoptotic (%) [1]: 68% and 30% | Population Fragmented Nuclei (%) [1]: 13% and 18% | Population Healthy Nuclei (%) [1]: 66% and 56% | Population Hoechst High Intensity Objects (%) [1]: 1% and 4% | Population Membrane Permeable-Phenotype (%) [1]: 0% and 1% | Population Mitochondria Different-Phenotype (%) [1]: 4% and 6% | Population Mitotic Cells (%) [1]: 31% and 69% | Population Normal (%) [1]: 98% and 95% | Population Pyknosed Nuclei (%) [1]: 19% and 25% | Population Tubulin-Different-Phenotype (%) [1]: 29% and 37% | Total Cell Count [1]: 97 and 163 | Population Apoptotic (%) [2]: 56% and 33% | Population Healthy Nuclei (%) [2]: 70% and 25% | Population Hoechst High Intensity Objects (%) [2]: 5% and 4% | Population Membrane Permeable-Phenotype (%) [2]: 0% and 5% | Population Mitochondria Different-Phenotype (%) [2]: 11% and 0% | Population Mitotic Cells (%) [2]: 43% and 66% | Population Normal (%) [2]: 94% and 95% | Population Pyknosed Nuclei (%) [2]: 21% and 34% | Population Tubulin-Different-Phenotype (%) [2]: 25% and 35% | Total Cell Count [2]: 145 and 82 | Population Apoptotic (%) [3]: 62% and 34% | Population Fragmented Nuclei (%) [3]: 15% and 14% | Population Healthy Nuclei (%) [3]: 67% and 62% | Population Hoechst High Intensity Objects (%) [3]: 2% and 5% | Population Membrane Permeable-Phenotype (%) [3]: 0% and 3% | Population Mitochondria Different-Phenotype (%) [3]: 4% and 3% | Population Mitotic Cells (%) [3]: 37% and 65% | Population Normal (%) [3]: 97% and 94% | Population Pyknosed Nuclei (%) [3]: 17% and 23% | Population Tubulin-Different-Phenotype (%) [3]: 38% | Total Cell Count [3]: 95 and 158 | Population Apoptotic (%) [4]: 69% and 27% | Population Healthy Nuclei (%) [4]: 68% and 27% | Population Hoechst High Intensity Objects (%) [4]: 7% and 5% | Population Membrane Permeable-Phenotype (%) [4]: 0% and 5% | Population Mitochondria Different-Phenotype (%) [4]: 11% and 10% | Population Mitotic Cells (%) [4]: 30% and 72% | Population Normal (%) [4]: 92% and 94% | Population Pyknosed Nuclei (%) [4]: 18% and 26% | Population Tubulin-Different-Phenotype (%) [4]: 29% and 36% | Total Cell Count [4]: 149 and 73 | Population Apoptotic (%) [5]: 60% and 61% | Population Fragmented Nuclei (%) [5]: 19% and 24% | Population Healthy Nuclei (%) [5]: 64% and 54% | Population Hoechst High Intensity Objects (%) [5]: 4% and 0% | Population Membrane Permeable-Phenotype (%) [5]: 1% and 4% | Population Mitochondria Different-Phenotype (%) [5]: 5% and 10% | Population Mitotic Cells (%) [5]: 40% and 38% | Population Normal (%) [5]: 95% and 99% | Population Pyknosed Nuclei (%) [5]: 16% and 20% | Population Tubulin-Different-Phenotype (%) [5]: 28% and 42% | Total Cell Count [5]: 93 and 154 | Population Apoptotic (%) [6]: 61% and 71% | Population Healthy Nuclei (%) [6]: 71% and 31% | Population Hoechst High Intensity Objects (%) [6]: 7% and 3% | Population Membrane Permeable-Phenotype (%) [6]: 1% and 0% | Population Mitochondria Different-Phenotype (%) [6]: 10% and 0% | Population Mitotic Cells (%) [6]: 38% and 28% | Population Normal (%) [6]: 92% and 96% | Population Pyknosed Nuclei (%) [6]: 13% and 18% | Population Tubulin-Different-Phenotype (%) [6]: 34% and 62% | Total Cell Count [6]: 145 and 79
